From ChEMBL document CHEMBL4765234 (J Med Chem, 2016)
Activity calls are given as the source filed them. No cut-off for these calls is given here.

Legend:
[1] = molecular target: T1, Peroxisome proliferator-activated receptor alpha (Homo sapiens, UniProt Q07869); experiment: Agonist activity at human Gal4-fused PPARalpha LBD expressed in African green monkey CV1 cells cotransfected with pRL-SV40 plasmid measured after 24 hrs by luciferase reporter gene assay; type: cell-based, CV-1
T1 sequence (Q07869 whole entry): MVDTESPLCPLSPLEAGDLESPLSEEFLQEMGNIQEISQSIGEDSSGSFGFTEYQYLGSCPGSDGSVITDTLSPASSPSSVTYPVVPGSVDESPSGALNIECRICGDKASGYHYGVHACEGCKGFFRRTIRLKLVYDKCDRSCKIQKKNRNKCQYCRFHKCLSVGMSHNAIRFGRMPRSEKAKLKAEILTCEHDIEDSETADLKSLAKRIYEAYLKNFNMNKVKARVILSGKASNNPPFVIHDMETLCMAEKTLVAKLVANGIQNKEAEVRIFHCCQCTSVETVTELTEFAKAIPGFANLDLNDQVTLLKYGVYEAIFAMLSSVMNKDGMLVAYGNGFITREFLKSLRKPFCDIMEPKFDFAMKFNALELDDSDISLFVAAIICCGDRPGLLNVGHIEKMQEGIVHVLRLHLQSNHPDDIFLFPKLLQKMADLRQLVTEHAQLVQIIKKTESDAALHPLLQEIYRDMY
Summary of the method: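 CV1 African green monkey kidney cells were cotransfected, in DMEM with 5% charcoal-stripped FBS, with two plasmids: an SV40-driven Gal4 DBD–PPARα or PPARδ LBD hybrid, and a 5×Gal4-element firefly luciferase reporter. Cells were replated at 15000/well for 4 h, then exposed to 0.17 nM–10 μM in half-log steps for 24 h. Luciferase was read, normalized to maximum from 10 μM reference agonist, and fit by a 4-parameter model.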

Rattus norvegicus = experiment: Hypoglycemic activity in Zucker fatty diabetes mellitus rat model assessed as increase in insulin levels in plasma at 0.03 to 1 mg/kg, po administered for 21 days and measured at 10 to 60 mins post glucose challenge on day 1 by OGTT; type: functional, organism-based; conditions: dose 0.03-1 mg/kg, time 21.0 day
[2] = Metabolic stability in human liver microsomes assessed as compound hydrolysis incubated for 30 mins by LC-MS/MS analysis; type: ADME, Microsome; conditions: read-out: Drug degradation
Summary of the method: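 Incubated 30 min with mouse or human liver microsomes. Stability reported as % metabolized.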

[3] = Drug metabolism in rat hepatocytes assessed as glucuronidation by LC-MS/MS analysis; type: ADME, cell-based, Hepatocyte
[4] = Drug metabolism in dog hepatocytes assessed as glucuronidation by LC-MS/MS analysis; type: ADME, cell-based, Canis lupus familiaris, Hepatocyte
[5] = Clearance in human liver microsomes by LC-MS/MS analysis; type: ADME, Microsome
Mus musculus = experiment: Hypoglycemic activity in Balb/c mouse assessed as reduction in blood glucose level at 0.03 to 3 mg/kg, po administered 60 mins prior to glucose challenge and measured at 7 to 60 mins by IPGTT; type: functional, organism-based; conditions: dose 0.03-3 mg/kg
[6] = Volume of distribution at steady state in dog at 3 mg/kg, po or 1 mg/kg, iv by LC/MS/MS analysis; type: ADME, organism-based, Canis lupus familiaris; conditions: in vivo, read-out: Vdss
Summary of the method: (§1)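 Dosed to mice, rats or beagle dogs. Blood collected at selected time points with EDTA anticoagulant, processed to plasma and analysed by LC/MS/MS. Parameters obtained by noncompartmental analysis.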

[7] = Clearance in mouse plasma at 3 mg/kg, po or 1 mg/kg, iv by LC/MS/MS analysis; type: ADME, organism-based
Summary of the method: (§2)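 Mice, rats and beagle dogs were dosed. Blood was collected into EDTA at set time points and processed to plasma for LC/MS/MS bioanalysis. Parameters were derived by noncompartmental analysis.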

[8] = Half-life in rat at 3 mg/kg, po or 1 mg/kg, iv by LC/MS/MS analysis; type: ADME, organism-based; conditions: in vivo; summary of the method: as §1
[9] = Tmax in mouse at 3 mg/kg, po or 1 mg/kg, iv by LC/MS/MS analysis; type: ADME, organism-based; conditions: in vivo; summary of the method: as §1
[10] = Drug metabolism in dog feces assessed as metabolite formation by LC-MS/MS analysis; type: ADME, tissue-based, Canis lupus familiaris
[11] = Half-life in dog at 3 mg/kg, po or 1 mg/kg, iv by LC/MS/MS analysis; type: ADME, organism-based, Canis lupus familiaris; conditions: in vivo; summary of the method: as §1
[12] = Clearance in rat plasma at 3 mg/kg, po or 1 mg/kg, iv by LC/MS/MS analysis; type: ADME, organism-based; summary of the method: as §2
[13] = Volume of distribution at steady state in mouse at 3 mg/kg, po or 1 mg/kg, iv by LC/MS/MS analysis; type: ADME, organism-based; conditions: in vivo, read-out: Vdss; summary of the method: as §1
[14] = Half-life in mouse at 3 mg/kg, po or 1 mg/kg, iv by LC/MS/MS analysis; type: ADME, organism-based; conditions: in vivo; summary of the method: as §1
[15] = Cmax in mouse plasma at 3 mg/kg, po or 1 mg/kg, iv by LC/MS/MS analysis; type: ADME, organism-based; set-up: dose 3 mg/kg; summary of the method: as §2
[16] = Drug metabolism in dog plasma assessed as metabolite formation by LC-MS/MS analysis; type: ADME, cell-free, Canis lupus familiaris
[17] = Volume of distribution at steady state in rat at 3 mg/kg, po or 1 mg/kg, iv by LC/MS/MS analysis; type: ADME, organism-based; conditions: in vivo, read-out: Vdss; summary of the method: as §1
[18] = Elimination half-life in dog plasma at 3 mg/kg, po or 1 mg/kg, iv by LC/MS/MS analysis; type: ADME, organism-based, Canis lupus familiaris; summary of the method: as §1
[19] = Elimination half-life in mouse plasma at 3 mg/kg, po or 1 mg/kg, iv by LC/MS/MS analysis; type: ADME, organism-based; summary of the method: as §1
[20] = Oral bioavailability in mouse at 3 mg/kg by LC/MS/MS analysis; type: ADME, organism-based; conditions: in vivo; summary of the method: as §1
[21] = Oral bioavailability in dog at 3 mg/kg by LC/MS/MS analysis; type: ADME, organism-based, Canis lupus familiaris; conditions: in vivo; summary of the method: as §1
[22] = Cmax in dog plasma at 3 mg/kg, po or 1 mg/kg, iv by LC/MS/MS analysis; type: ADME, organism-based, Canis lupus familiaris; set-up: dose 3 mg/kg; summary of the method: as §2
[23] = Clearance in human hepatocytes by LC-MS/MS analysis; type: ADME, cell-based, Hepatocyte
[24] = Clearance in dog plasma at 3 mg/kg, po or 1 mg/kg, iv by LC/MS/MS analysis; type: ADME, organism-based, Canis lupus familiaris; summary of the method: as §2
[25] = Cmax in rat plasma at 3 mg/kg, po or 1 mg/kg, iv by LC/MS/MS analysis; type: ADME, organism-based; set-up: dose 3 mg/kg; summary of the method: as §2
[26] = Elimination half-life in rat plasma at 3 mg/kg, po or 1 mg/kg, iv by LC/MS/MS analysis; type: ADME, organism-based; conditions: read-out: beta t1/2 (converted); summary of the method: as §1
[27] = Drug metabolism in rat hepatocytes assessed as taurine metabolite formation by LC-MS/MS analysis; type: ADME, cell-based, Hepatocyte
[28] = Drug metabolism in dog hepatocytes assessed as taurine metabolite formation by LC-MS/MS analysis; type: ADME, cell-based, Canis lupus familiaris, Hepatocyte
[29] = Drug metabolism in human hepatocytes assessed as glucuronidation by LC-MS/MS analysis; type: ADME, cell-based, Hepatocyte
[30] = Drug metabolism in human hepatocytes assessed as taurine metabolite formation by LC-MS/MS analysis; type: ADME, cell-based, Hepatocyte
[31] = Drug metabolism in dog hepatocytes assessed as N-dealkylation by LC-MS/MS analysis; type: ADME, cell-based, Canis lupus familiaris, Hepatocyte
[32] = Drug metabolism in rat hepatocytes assessed as N-dealkylation by LC-MS/MS analysis; type: ADME, cell-based, Hepatocyte
[33] = Drug metabolism in human hepatocytes assessed as N-dealkylation by LC-MS/MS analysis; type: ADME, cell-based, Hepatocyte

Row | SMILES | EC50 [1] | Activity (Rattus norvegicus) | metabolised at 0.5 h [2] | Drug metabolism [3] | Drug metabolism [4] | CLH [5] | Activity (Mus musculus) | Vd [6] | clearance [7] | half-life [8] | Tmax [9] | Drug metabolism [10] | half-life [11] | clearance [12] | Vd [13] | half-life [14] | Cmax [15] | Drug metabolism [16] | Vd [17] | half-life [18] | further results
1 | CC#C[C@@H](CC(=O)O)c1ccc(OCc2ccc(CN3CCC4(C=Cc5ccccc54)CC3)cc2)cc1 [LY2881835] | > 10 µM | Active | 38% | Metabolite_Detected | Metabolite_Detected | 0.033 h⁻¹ | Active | – | – | – | – | – | – | – | – | – | – | – | – | – | –
2 | CC#C[C@@H](CC(=O)O)c1ccc(OCc2ccc(CN3CCCc4cccc(OC)c43)s2)cc1 | > 10 µM | Active | 24% | Metabolite_Detected | Metabolite_Detected | 0.0048 h⁻¹ | Active | 1 L/kg | 15.4 mL/min/kg | 5.6 h | 1 h | Metabolite_Notdetected | 4.4 h | 3.8 mL/min/kg | 3.9 L/kg | 4.2 h | 552 ng/mL | Metabolite_Detected | 1.2 L/kg | 4.4 h | half-life [19]: 4.2 h; bioavailability [20]: 62%; bioavailability [21]: 55%; Cmax [22]: 2290 ng/mL; CLH [23]: 0.17 h⁻¹; clearance [24]: 4.6 mL/min/kg; Cmax [25]: 4140 ng/mL; half-life [26]: 5.6 h
3 | CC#C[C@@H](CC(=O)O)c1ccc(OCc2ccc(CN3CCC4(CCc5ccccc54)CC3)s2)cc1 | > 10 µM | Active | 44% | Metabolite_Detected | Metabolite_Detected | 0.109 h⁻¹ | Active | 0.2 L/kg | 9.3 mL/min/kg | 1.6 h | 2 h | Metabolite_Notdetected | 3.8 h | 20 mL/min/kg | 1.6 L/kg | 1.7 h | 184 ng/mL | Metabolite_Notdetected | 0.8 L/kg | 3.8 h | Drug metabolism [27]: Metabolite_Detected; Drug metabolism [28]: Metabolite_Detected; Drug metabolism [29]: Metabolite_Detected; Drug metabolism [30]: Metabolite_Detected; Drug metabolism [31]: Metabolite_Detected; Drug metabolism [32]: Metabolite_Detected; half-life [19]: 1.7 h; bioavailability [20]: 21%; bioavailability [21]: 17%; Cmax [22]: 1100 ng/mL; CLH [23]: 0.23 h⁻¹; clearance [24]: 2.2 mL/min/kg; Drug metabolism [33]: Metabolite_Detected; Cmax [25]: 829 ng/mL; half-life [26]: 2 h
4 | CC#C[C@@H](CC(=O)O)c1ccc(OCc2ccc(CN3CCC4(C=Cc5ccccc54)CC3)s2)cc1 | – | – | – | Metabolite_Detected | Metabolite_Detected | – | – | – | – | – | – | – | – | – | – | – | – | – | – | – | Drug metabolism [27]: Metabolite_Detected; Drug metabolism [28]: Metabolite_Detected; Drug metabolism [29]: Metabolite_Detected; Drug metabolism [30]: Metabolite_Detected; Drug metabolism [31]: Metabolite_Detected; Drug metabolism [32]: Metabolite_Detected; Drug metabolism [33]: Metabolite_Detected
